Compound activity from PubChem BioAssay.
The list is not random: actives were taken first. Their share in the collection is about 4.9%.
APP 5'UTR act = activates APP 5'UTR luciferase reporter; SH-SY5Y APP 5'UTR luciferase reporter, luminescence; zero percent = DMSO vehicle wells; activation, % at 2 µM; hit rate 1% among 190,000; AID 1276;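 active means activation above a set limit, based on mean plus 3 SD of controls, cut at about 140% in these data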
STAT3 activator = activators of IL-6 induced STAT3 signaling | U3A cells, IL-6 STAT3-luciferase reporter, luminescence; 100% = signal with IL-6 EC80 alone | activation (% of control), % at 5.6 µM | hit rate 0.91% among 190,000;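 active means activation above the screen-wide mean of compound activation plus 3 SD, cut at about 130% in these data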;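 further: 0% = background luminescence of wells with medium and substrate only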
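Test system: human U3A cells carrying STAT3-luciferase construct; control set: IL-6-only wells as 100% reference; timing: compound pre-incubation 1 h before IL-6, then 6 h stimulation at 37 °C; also added: IL-6 stimulus at 33 ng/mL final; evaluation: % activation versus median of IL-6-stimulated wells; detection: reporter luminescence signal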
NF-kB expr up = NF-kB expression increase, human neuronal cells | NF-kB reporter expression; hits give high values | fold change at 12.5 µM | hit rate 1.6% among 190,000; in the data active means fold change above about 3.3
STAT1 act = STAT1 signaling activation. hit rate 2.6% among 200,000. activation (% of control), % at 5.5 µM. NIH 3T3 STAT1-luciferase reporter, IFN-gamma, luminescence; 100% = IFN-gamma alone, no compound;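 active means activation above the screen-wide mean activation plus 3 SD, cut at about 130% in these data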;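 further: raw ratio to IFN-gamma control signal so 100% means no change and 0% no light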
STAT1 inh = STAT1 signaling inhibition; NIH 3T3 STAT1-luciferase reporter, IFN-gamma, luminescence; hit rate 0.35% among 200,000; inhibition, % at 5.5 µM;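 active means inhibition above a set limit, the mean inhibition across all tested compounds plus 3 SD, cut at about 34% in these data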;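 further: 0% = IFN-gamma with DMSO and 100% = IFN-gamma with 300 µM nifuroxazide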
STAT3 inh = STAT3 signaling inhibition. U3A cells, IL-6 STAT3-luciferase reporter, luminescence; host cell line lacks STAT1. hit rate 0.89% among 190,000. inhibition, % at 5.5 µM;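 active means inhibition above the mean inhibition across all screened compounds plus 3 SD, cut at about 44% in these data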;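 further: 0% = DMSO only wells and 100% = 100 µM nifuroxazide control wells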
STAT1 activ conf = STAT1 activation, confirmation assay; shares compounds with STAT1 act; hit rate 97% among 1,200; activation (% of control), % at 5.7 µM; NIH 3T3 STAT1-luciferase reporter, IFN-gamma potentiation, luminescence; 100% = IFN-gamma EC80 alone, no compound; AID 1262;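 active means activation above a set limit carried over from the earlier primary STAT1 screen, cut at about 140% in these data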;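 further: simple ratio to median IFN-gamma plus DMSO wells so 0% means no light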
NFkB act STAT1ct = activates NF-kappaB, counter-screen to STAT1 activators | shares compounds with STAT1 act | AID 1306 | HEK293T NF-kB luciferase reporter, TNF-alpha stimulated, luminescence; 100% = TNF-alpha with vehicle only | activation (% of control), % at 5.7 µM | hit rate 43% among 1,200;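 active means activation above the mean of solvent-only control wells plus 3 SD, set per campaign, cut at about 130% in these data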;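 further: TNF-alpha given at a submaximal dose yielding about 80% of full reporter signal; values are well signal over median control so 100% means no change and 0% no light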
STAT3 act 2 = activates human STAT3, counter-screen to STAT1 activators | activation (% of control), % at 5.7 µM | shares compounds with STAT1 act | hit rate 46% among 1,200 | U3A cells STAT3-luciferase reporter, IL-6, luminescence; cells lack STAT1; 100 = IL-6 alone, no compound effect | AID 1316;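 active means activation above the solvent-only control well mean plus 3 SD, set per plate batch, cut at about 110% in these data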;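 further: 0% = no luminescence and 100% = median IL-6 plus DMSO wells; higher means more STAT3 reporter activation so hits are non-selective activators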
* hit, by the source's call; nt = not tested or not shown.

SMILES	APP 5'UTR act	STAT3 activator	NF-kB expr up	STAT1 act	STAT1 inh	STAT3 inh	STAT1 activ conf	NFkB act STAT1ct	STAT3 act 2
Cc1ccc2[nH]c3c(c2c1)CN(C(=O)CN1CCN(c2ccccc2F)CC1)CC3	3.3	107.0	2.51	101.2	-1.3	-4.6	nt	nt	nt
O=C(Nc1ccc2c(c1)OCCO2)c1ccc(Br)s1	198.5*	66.7	11*	183.7*	-93.9	39.3	254.6*	116.2	92.6
COC(=O)C(NC(=O)c1ccco1)(Nc1cc(C)ccn1)C(F)(F)F (configuration not stated)	1.7	100.2	1.02	110.0	-10.9	-0.6	nt	nt	nt
COc1cc(NC(=S)NC(=O)c2ccccc2F)ccc1NC(=O)c1ccco1	7.2	100.0	1.13	97.8	2.5	2.8	nt	nt	nt
CC(=O)Nc1cccc2c1C(=O)N(c1ccc(OC(C)=O)cc1)C2=O	-1.4	92.3	1.04	96.4	2.5	14.2	nt	nt	nt
O=C(CCl)Nc1ccc(N=Nc2ccccc2)cc1	31.2	89.4	3.1	123.8	-27.1	15.3	nt	nt	nt
Cc1cc(NC(=O)CSc2ncnc3c2cnn3-c2cccc(Cl)c2)no1	5.1	104.7	0.98	108.5	-10.3	2.0	nt	nt	nt
Cc1ccc(-c2noc(-c3cccs3)n2)cc1	135.0*	82.0	7.89*	153.5*	-56.4	27.0	219.5*	111.7	110.8*
O=C(Nc1ccc2c(c1)nc1n2CCOC1)c1ccco1	47.0	98.8	1.72	121.3	-23.2	4.9	nt	nt	nt
COc1ccc(C(=O)Nc2ccccc2NC(=O)c2ccco2)cc1OC	11.3	103.5	0.78	100.6	0.0	2.4	nt	nt	nt
c1ccc2c(-c3c[nH]c4ccccc34)c3ccccc3nc2c1	18.1	91.9	1.17	97.2	3.1	19.4	nt	nt	nt
O=C(Nc1ccncc1)C1CCN(S(=O)(=O)c2cccs2)CC1	0.2	97.7	1	90.5	9.5	5.1	nt	nt	nt
COc1cc(C(=O)Nc2cc(-c3cn4cccnc4n3)ccc2C)cc(OC)c1OC	11.8	82.1	1.13	100.4	-2.2	28.9	nt	nt	nt
COc1ccc(NC(=O)C2CCCO2)cc1 (configuration not stated)	5.2	99.0	1.18	94.5	5.9	5.4	nt	nt	nt
COCCNC(=O)C1CC(c2ccc([N+](=O)[O-])cc2)=NO1 (configuration not stated)	-10.1	98.7	1.32	102.8	-3.1	8.4	nt	nt	nt
COc1ccc(CNc2ccc3c(c2)nc(C)n3C)cc1	85.1	92.2	1.72	150.6*	-55.4	11.4	168.3*	127.1	115.5*
N#CC1(c2ccc(NC(=O)c3ccccc3F)cc2)CCCC1	144.6*	72.7	10.7*	161.3*	-67.6	34.8	228.3*	132.9	104.1
O=C(COC(=O)c1ccc(S(=O)(=O)N2CCCC2)cc1)Nc1ccc(F)cc1F	-5.9	99.8	1.15	100.6	-1.0	5.8	nt	nt	nt
CCN(/C=N/c1sc2c(c1C#N)CCCCC2)CC	116.6	121.3	4.25*	158.0*	-63.4	-20.1	182.2*	135.1*	124.9*
CN1CCN(c2ccc(NC(=O)CSc3ccccc3)cc2F)CC1	175.3*	105.6	1.05	158.2*	-63.3	-1.4	182.7*	125.7	127.7*
O=C(NC(=S)Nc1ccc2c(c1)OCCO2)c1cccc(Br)c1	91.4	112.7	4.77*	153.0*	-59.4	-12.3	176.5*	133.3*	118.0*
O=C1C(=Cc2ccco2)C(=O)c2ccccc21	17.1	110.6	1.13	101.3	-1.4	-15.4	nt	nt	nt
C=CCNc1ncnc2c1cnn2-c1ccc(Cl)cc1	239.3*	90.3	5.39*	177.3*	-81.2	12.1	266.0*	132.8	107.5
O=[N+]([O-])c1ccccc1/C=C/C=N/N1CCCCC1	99.2	97.3	4.48*	155.1*	-59.6	7.2	177.9*	129.7	111.3*
Cc1nc(SCC(=O)c2ccc(F)cc2)c([N+](=O)[O-])[nH]1	12.3	94.3	1.27	102.6	-2.9	17.7	nt	nt	nt
SMILES	APP 5'UTR act	STAT3 activator	NF-kB expr up	STAT1 act	STAT1 inh	STAT3 inh	STAT1 activ conf	NFkB act STAT1ct	STAT3 act 2
O=C(NCc1ccccn1)c1cc(-c2ccc(-c3ccccc3)cc2)nc2ccccc12	107.0	115.3	1.88	156.4*	-63.1	-15.9	198.5*	106.6	147.8*
O=C(Cc1cccs1)Nc1cccc([N+](=O)[O-])c1	-0.3	103.5	1.24	97.1	1.7	2.8	nt	nt	nt
CN1CCN(c2nc(-c3ccco3)cc(C(F)(F)F)n2)CC1	1.3	83.6	1.19	98.5	1.6	22.6	nt	nt	nt
CC(C)C(=O)OCC(=O)Nc1ccc(N=Nc2ccccc2)cc1	169.7*	99.3	5.11*	151.0*	-57.0	3.1	184.1*	140.1*	116.9*
O=C(/C=C/c1cccc(F)c1)Nc1nccs1	104.0	96.2	3.59*	150.9*	-55.0	11.8	175.0*	136.8*	111.6*
O=C(Nc1ncc(Cc2ccccc2Cl)s1)C1CCCO1 (configuration not stated)	70.2	121.8	3.89*	150.8*	-55.1	-25.4	166.5*	133.9*	148.8*
COc1cc(-c2nc3ccc(N4CCN(C)CC4)cc3[nH]2)cc(OC)c1OC	18.3	83.9	1.08	79.5	21.6	21.5	nt	nt	nt
Clc1c(-c2ccccc2)nnn1-c1ccccc1	152.7*	110.1	4.8*	176.6*	-86.7	-6.6	209.0*	136.6*	106.9
Cc1nc(Cl)sc1C(=O)Nc1ccc(Cl)cc1	19.4	87.2	1.19	103.8	-4.4	15.6	nt	nt	nt
Cc1ccccc1/C(N)=N/OC(=O)c1ccc(F)cc1	80.2	95.8	nt	183.0*	-95.0	9.8	174.1*	135.3*	106.3
CCOC(=O)c1ccc(OS(=O)(=O)c2ccccc2)c(OC)c1	113.5	121.5	3.8*	174.2*	-83.5	-24.9	184.8*	141.2*	122.6*
CCC(C)/C(C)=N/NC(=O)c1cn(-c2ccccc2)nc1-c1ccccc1 (configuration not stated)	-10.0	82.4	0.89	102.0	-2.2	19.6	nt	nt	nt
